Tests used:
[1] = biological target: T1, Testis-specific serine/threonine-protein kinase 4 (Homo sapiens) (UniProt Q6SA08); experiment: Inhibition of human recombinant TSSK4 at 500 nM related to control ULK1
T1 sequence (whole entry): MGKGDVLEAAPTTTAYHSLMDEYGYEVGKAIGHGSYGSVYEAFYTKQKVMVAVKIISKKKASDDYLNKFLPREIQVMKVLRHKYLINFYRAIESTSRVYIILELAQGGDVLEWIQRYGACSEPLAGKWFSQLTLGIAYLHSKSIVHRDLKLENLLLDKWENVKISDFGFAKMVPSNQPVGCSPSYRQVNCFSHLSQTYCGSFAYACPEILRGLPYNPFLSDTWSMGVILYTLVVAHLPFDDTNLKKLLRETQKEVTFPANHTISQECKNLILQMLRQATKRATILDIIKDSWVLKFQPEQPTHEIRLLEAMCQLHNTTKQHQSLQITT

[2] = biological target: Serine/threonine-protein kinase PAK 1 (Homo sapiens) (UniProt Q13153); experiment: Inhibition of human recombinant PAK1 at 500 nM in presence of ATP by radiometric assay relative to control
[3] = biological target: T2, G protein-coupled receptor kinase 3 (Homo sapiens) (UniProt P35626); experiment: Inhibition of human recombinant BARK2 at 15 nM in presence of ATP by radiometric assay relative to control
T2 sequence (whole entry): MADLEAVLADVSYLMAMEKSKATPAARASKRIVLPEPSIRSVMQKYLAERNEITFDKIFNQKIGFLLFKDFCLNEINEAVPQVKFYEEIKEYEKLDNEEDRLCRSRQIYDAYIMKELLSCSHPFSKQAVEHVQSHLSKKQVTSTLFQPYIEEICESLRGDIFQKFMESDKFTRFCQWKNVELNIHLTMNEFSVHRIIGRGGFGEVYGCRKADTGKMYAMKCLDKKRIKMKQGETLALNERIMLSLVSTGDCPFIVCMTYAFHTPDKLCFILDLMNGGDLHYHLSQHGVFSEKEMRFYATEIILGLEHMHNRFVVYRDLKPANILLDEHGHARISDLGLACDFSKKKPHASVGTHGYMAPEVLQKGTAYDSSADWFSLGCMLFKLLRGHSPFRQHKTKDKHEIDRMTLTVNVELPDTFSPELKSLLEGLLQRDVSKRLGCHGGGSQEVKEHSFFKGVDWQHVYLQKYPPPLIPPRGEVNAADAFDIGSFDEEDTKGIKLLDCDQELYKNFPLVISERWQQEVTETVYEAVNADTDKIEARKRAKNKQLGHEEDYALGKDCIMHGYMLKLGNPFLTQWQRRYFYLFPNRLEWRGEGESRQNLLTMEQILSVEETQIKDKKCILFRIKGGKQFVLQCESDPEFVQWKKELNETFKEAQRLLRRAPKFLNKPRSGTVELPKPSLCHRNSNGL
In short: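 Part of a radiometric in vitro activity panel of 327 recombinant human kinases. Each kinase was tested in duplicate at one inhibitor concentration. Activity remaining was expressed as a percentage of the vehicle control, and percent inhibition was taken as 100 minus that value.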

[4] = biological target: T3, Testis-specific serine/threonine-protein kinase 1 (Homo sapiens) (UniProt Q9BXA7); experiment: Inhibition of human recombinant TSSK1 at 15 nM in presence of ATP by radiometric assay relative to control
T3 sequence (whole entry): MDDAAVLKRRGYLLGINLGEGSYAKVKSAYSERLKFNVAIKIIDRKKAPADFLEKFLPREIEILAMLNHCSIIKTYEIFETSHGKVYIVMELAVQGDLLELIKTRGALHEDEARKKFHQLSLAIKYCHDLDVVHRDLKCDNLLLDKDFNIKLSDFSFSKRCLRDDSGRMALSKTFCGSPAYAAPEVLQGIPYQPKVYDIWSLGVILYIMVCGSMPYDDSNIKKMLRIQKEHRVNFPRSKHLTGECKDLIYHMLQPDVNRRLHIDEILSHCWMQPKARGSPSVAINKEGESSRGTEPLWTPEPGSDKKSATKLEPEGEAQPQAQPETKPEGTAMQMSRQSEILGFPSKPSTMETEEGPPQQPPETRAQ

[5] = biological target: T4, Serine/threonine-protein kinase ULK2 (Homo sapiens) (UniProt Q8IYT8); experiment: Inhibition of human recombinant ULK2 at 15 nM in presence of ATP by radiometric assay relative to control
T4 sequence (whole entry): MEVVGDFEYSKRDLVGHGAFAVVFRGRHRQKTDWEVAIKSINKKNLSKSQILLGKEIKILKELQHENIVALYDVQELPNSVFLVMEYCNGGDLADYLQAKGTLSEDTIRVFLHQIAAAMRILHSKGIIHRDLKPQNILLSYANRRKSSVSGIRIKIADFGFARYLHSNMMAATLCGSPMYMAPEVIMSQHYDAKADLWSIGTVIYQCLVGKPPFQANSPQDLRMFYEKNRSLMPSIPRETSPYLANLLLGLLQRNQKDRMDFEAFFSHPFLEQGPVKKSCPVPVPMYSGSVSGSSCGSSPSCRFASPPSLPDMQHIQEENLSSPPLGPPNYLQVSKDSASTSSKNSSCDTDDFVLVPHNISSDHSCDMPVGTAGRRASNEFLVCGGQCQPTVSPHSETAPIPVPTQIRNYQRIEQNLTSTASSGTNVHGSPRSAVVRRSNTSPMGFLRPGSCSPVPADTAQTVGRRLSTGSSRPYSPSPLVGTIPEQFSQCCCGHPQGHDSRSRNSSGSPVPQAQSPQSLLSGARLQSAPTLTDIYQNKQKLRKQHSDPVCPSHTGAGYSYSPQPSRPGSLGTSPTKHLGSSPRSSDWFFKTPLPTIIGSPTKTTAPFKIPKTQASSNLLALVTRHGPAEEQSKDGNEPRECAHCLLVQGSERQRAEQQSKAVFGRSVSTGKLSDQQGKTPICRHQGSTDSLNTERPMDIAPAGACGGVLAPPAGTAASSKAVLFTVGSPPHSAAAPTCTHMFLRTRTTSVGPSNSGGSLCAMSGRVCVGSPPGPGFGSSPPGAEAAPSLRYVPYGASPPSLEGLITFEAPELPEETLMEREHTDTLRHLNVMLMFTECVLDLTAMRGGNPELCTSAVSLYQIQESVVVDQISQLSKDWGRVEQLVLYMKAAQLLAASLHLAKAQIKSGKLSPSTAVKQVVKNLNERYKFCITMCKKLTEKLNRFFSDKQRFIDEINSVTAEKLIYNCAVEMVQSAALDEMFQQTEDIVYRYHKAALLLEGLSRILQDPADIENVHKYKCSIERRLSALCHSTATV

Serine/threonine-protein kinase PAK 1 (Homo sapiens), sequence (Q13153 whole entry, looked up): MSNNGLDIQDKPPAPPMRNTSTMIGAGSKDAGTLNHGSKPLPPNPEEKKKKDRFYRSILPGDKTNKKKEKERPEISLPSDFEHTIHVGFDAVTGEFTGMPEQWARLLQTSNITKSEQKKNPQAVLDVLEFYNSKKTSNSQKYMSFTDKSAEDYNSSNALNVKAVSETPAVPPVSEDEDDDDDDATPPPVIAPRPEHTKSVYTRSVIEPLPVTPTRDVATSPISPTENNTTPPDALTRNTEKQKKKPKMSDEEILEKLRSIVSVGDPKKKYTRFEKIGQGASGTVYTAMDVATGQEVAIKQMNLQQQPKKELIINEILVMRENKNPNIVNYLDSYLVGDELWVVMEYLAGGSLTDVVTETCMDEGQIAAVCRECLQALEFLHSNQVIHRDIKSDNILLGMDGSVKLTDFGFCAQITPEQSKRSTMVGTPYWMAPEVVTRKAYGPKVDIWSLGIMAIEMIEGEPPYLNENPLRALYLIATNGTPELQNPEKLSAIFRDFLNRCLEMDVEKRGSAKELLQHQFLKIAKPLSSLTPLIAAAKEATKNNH

Row | fold change (FC) [1] | inhibition [2] | inhibition [3] | inhibition [4] | inhibition [5] | Compound
1 | 0 | 20% | – | – | – | CNC(=O)c1ccccc1Oc1nc(Nc2cc(OC)c(OC)c(OC)c2)ncc1Br
2 | – | – | 0% | 23% | 73% | CC(C)[C@H](NC(=O)c1cc(-c2cnn3cc(-c4ccc(OCCN5CCCCC5)cc4)cnc23)cs1)C(F)(F)F

Source: ChEMBL document CHEMBL5653631, “A Potent and Selective ULK1 Inhibitor Suppresses Autophagy and Sensitizes Cancer Cells to Nutrient Stress” (iScience, 2018)
